In publication PMC7286548 (Cell chemical biology, 2020):
pIC50: −log10 of the molar value.

Key:
PI5P4Kα [1] = target: T1, PI5P4Kα (Homo sapiens, UniProt P48426); experiment: Radiometric TLC kinase assay; assay type: biochemical
T1 sequence (P48426 1-406): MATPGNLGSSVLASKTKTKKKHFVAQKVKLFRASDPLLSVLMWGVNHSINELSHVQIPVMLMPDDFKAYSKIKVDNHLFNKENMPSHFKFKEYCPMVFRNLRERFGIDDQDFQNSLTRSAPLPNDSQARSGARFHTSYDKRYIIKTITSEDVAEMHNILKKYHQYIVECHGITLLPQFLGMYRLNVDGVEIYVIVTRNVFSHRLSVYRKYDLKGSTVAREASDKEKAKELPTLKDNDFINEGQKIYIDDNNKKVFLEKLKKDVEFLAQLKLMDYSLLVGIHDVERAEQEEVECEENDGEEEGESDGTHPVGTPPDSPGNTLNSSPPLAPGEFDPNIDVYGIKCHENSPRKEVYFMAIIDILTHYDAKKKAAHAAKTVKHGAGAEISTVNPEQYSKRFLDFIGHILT
Method in brief: (§1)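 Purified PI5P4K (0.1 μg) was preincubated with DMSO or test compound at various concentrations in 50 mM HEPES pH 7.4, 10 mM MgCl2. Sonicated lipid substrate, 10 μM unlabeled ATP and [γ-32P]ATP were then added. Reaction ran 10 min at room temperature. Radiolabeled PI(4,5)P2 product was quantified by phosphorimager.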

PI5P4Kβ [2] = target: T2, PI5P4Kβ (Homo sapiens, UniProt P78356); experiment: Radiometric TLC kinase assay; assay type: biochemical
T2 sequence (P78356 1-416): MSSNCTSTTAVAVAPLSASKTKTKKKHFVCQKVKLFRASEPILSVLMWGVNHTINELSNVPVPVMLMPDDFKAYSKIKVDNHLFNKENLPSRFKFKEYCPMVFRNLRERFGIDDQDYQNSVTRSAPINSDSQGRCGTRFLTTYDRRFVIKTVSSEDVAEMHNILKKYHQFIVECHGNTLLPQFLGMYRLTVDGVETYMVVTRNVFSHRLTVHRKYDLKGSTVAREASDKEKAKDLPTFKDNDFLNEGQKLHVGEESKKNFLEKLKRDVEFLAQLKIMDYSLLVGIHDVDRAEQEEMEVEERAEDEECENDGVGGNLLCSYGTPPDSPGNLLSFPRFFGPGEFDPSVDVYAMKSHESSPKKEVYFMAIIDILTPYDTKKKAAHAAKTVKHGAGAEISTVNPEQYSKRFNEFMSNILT
Method in brief: as §1

PI5P4Kγ = target: T3, PI5P4Kγ (Homo sapiens, UniProt Q8TBX8); experiment: Radiometric TLC kinase assay; assay type: biochemical; details: Fig. S1B-C
T3 sequence (Q8TBX8 1-421): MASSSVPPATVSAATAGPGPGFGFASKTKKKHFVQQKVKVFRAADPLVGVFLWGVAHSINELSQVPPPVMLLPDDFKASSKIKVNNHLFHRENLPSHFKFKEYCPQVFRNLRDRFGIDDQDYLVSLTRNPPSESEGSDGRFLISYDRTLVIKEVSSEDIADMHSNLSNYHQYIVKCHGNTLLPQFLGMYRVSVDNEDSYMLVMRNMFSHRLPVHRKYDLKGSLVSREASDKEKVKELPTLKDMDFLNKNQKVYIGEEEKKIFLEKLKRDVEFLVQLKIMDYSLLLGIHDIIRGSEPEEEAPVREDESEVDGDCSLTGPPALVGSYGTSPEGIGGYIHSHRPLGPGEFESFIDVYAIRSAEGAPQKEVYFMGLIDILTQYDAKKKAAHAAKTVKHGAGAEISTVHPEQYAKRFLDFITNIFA

AML/ALL cell lines = experiment: 72 h Cell-Titer Glo proliferation assay; assay type: cell-based; details: all six AML/ALL cell lines
Method in brief: (§2)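 Cells plated in 96- or 384-well format and treated with test compound over a concentration range for 72h. Viability read by CellTiter-Glo luminescence. Leukemia lines cultured per ATCC/DSMZ recommendations in 5% CO2. K562 and KU812F came from an outside lab.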

HeLa cells [3] = experiment: RFP-GFP-LC3B tandem sensor autophagy flux assay; assay type: cell-based; details: 1 μM, 16 hours
Method in brief: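 HeLa cells (DMEM, 10% FBS) on coverslip-bottomed dishes were transduced with 40 particles/cell of the RFP-GFP-LC3B tandem sensor and cultured 16–24h. They were then exposed to DMSO, 50 μM chloroquine or 1 μM test compound for 16h. Live imaging at 37°C in phenol red-free DMEM by spinning-disk confocal microscopy.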

PIKfyve [4] = target: T4, PIKfyve (Homo sapiens, UniProt Q9Y2I7); experiment: DiscoverX KINOMEScan; assay type: binding
HeLa cells [5] = experiment: TFEB nuclear localization immunofluorescence; assay type: cell-based; details: 0.25-1.0 μM overnight
PIKfyve [6] = experiment: Vacuolar enlargement assay in Vero cells; assay type: cell-based
PI4P5Kβ = PI4P5Kβ (Homo sapiens, UniProt O14986); experiment: Lipid kinase off-target inhibition assay; assay type: biochemical; details: Fig. S3C
PI4P5Kα = PI4P5Kα (Homo sapiens, UniProt Q99755); experiment: Lipid kinase off-target inhibition assay; assay type: biochemical; details: Fig. S3C
PIKfyve [7] = target: T4, PIKfyve; experiment: Fixed time-point ADP-Glo assay; assay type: biochemical
PI5P4Kα [8] = target: T1, PI5P4Kα; experiment: Intact electrospray MS covalent labeling; assay type: binding; details: within 2 h; 5 μM inhibitor, 37°C
Method in brief: (§3)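 Intact mass read by LC-ESI-MS on reversed phase. Modified site mapped by TCEP (10 mM final) reduction, iodoacetamide (22.5 mM final) alkylation, Asp-N or Glu-C digestion overnight at 37°C, then nanoLC-MS.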

PI5P4Kβ [9] = target: T2, PI5P4Kβ; experiment: Intact electrospray MS covalent labeling; assay type: binding; details: within 2 h; 5 μM inhibitor, 37°C
Method in brief: as §3

PI4P5Kγ = PI4P5Kγ (Homo sapiens, UniProt O60331); experiment: Lipid kinase off-target inhibition assay; assay type: biochemical; details: Fig. S3C
K562 and KU812F = experiment: Proliferation of BCR-ABL translocation containing cell lines; assay type: cell-based; details: Fig. S4C
Method in brief: as §2

PI5P4K = experiment: Competitive streptavidin pulldown after pre-treating HEK293T cells; assay type: cell-based
Method in brief: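 HEK293T cells grown to 90–95% confluence were pretreated 6h with DMSO or varying test compound concentrations, then washed twice in cold PBS. Lysis on ice 60 min with protease inhibitors, cleared 20,000 × g 15 min at 4°C, protein-equalized by BCA. Lysates were rotated overnight at 4°C with 1 μM biotinylated probe, then 2h at RT, then on streptavidin resin 2h at 4°C. Beads washed ×5, boiled in LDS 95°C 10 min, immunoblotted.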

[10] = target: top off-targets except for BRK and ABL1; experiment: Z'LYTE kinase assay; assay type: biochemical; details: Fig. S4A
Method in brief: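 ATP at apparent Km. Kinases tested were TYK2, RPS6KA4 (MSK2), CSNK2A2 (CK2α2), KIT and PDGFRB.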

T4 sequence (Q9Y2I7 whole entry): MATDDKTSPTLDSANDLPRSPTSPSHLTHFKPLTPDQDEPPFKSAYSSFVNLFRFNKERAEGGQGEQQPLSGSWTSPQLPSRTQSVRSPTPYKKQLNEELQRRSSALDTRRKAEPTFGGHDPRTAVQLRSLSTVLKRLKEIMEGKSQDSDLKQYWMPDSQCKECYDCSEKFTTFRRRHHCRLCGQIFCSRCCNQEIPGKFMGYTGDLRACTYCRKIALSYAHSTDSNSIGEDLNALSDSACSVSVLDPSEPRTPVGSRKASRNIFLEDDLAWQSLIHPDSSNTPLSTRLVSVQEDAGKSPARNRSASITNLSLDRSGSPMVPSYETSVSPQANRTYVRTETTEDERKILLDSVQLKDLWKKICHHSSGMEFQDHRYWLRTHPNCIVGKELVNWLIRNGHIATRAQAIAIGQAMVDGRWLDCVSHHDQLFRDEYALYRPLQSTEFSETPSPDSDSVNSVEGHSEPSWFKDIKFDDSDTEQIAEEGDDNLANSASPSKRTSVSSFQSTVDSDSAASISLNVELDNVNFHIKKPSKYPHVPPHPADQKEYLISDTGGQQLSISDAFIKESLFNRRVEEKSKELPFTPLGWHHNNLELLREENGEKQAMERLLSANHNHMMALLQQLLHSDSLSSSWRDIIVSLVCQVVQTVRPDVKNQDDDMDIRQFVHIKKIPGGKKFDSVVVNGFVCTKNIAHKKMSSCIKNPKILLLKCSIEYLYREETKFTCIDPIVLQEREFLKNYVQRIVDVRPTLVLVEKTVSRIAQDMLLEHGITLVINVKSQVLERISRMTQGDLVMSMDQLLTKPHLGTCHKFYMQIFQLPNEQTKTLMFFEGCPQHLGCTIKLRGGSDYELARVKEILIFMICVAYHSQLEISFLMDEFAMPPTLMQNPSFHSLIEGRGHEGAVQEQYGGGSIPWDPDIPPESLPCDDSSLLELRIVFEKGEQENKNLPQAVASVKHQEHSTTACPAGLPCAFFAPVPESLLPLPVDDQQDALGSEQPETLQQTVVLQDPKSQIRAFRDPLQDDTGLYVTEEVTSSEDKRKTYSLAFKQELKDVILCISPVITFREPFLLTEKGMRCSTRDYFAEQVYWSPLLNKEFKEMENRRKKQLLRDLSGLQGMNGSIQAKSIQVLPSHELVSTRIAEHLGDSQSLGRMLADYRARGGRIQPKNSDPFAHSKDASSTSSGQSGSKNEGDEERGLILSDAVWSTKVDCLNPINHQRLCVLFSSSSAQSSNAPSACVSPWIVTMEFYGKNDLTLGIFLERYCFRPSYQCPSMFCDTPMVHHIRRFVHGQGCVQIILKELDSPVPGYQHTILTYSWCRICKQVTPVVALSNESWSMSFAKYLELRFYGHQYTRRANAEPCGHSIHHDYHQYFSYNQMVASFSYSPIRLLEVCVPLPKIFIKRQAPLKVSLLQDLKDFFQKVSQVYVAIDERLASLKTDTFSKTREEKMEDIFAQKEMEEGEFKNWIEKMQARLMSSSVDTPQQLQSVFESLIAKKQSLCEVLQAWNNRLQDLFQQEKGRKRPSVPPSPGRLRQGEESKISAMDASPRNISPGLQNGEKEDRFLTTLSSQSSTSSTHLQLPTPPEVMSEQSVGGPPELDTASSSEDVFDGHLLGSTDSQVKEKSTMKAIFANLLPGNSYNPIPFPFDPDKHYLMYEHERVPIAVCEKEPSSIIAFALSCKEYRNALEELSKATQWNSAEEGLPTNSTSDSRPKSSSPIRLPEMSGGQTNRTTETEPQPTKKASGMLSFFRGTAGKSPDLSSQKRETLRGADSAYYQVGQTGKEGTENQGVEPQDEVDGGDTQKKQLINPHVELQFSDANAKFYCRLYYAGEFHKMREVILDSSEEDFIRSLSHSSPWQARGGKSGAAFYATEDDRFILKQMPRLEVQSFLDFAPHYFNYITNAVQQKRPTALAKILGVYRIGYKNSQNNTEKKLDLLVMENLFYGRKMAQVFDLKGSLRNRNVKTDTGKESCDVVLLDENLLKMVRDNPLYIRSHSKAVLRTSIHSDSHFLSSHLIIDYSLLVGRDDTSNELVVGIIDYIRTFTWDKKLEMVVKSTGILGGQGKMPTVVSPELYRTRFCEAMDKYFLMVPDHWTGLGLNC
PI4P5Kβ, sequence (O14986 whole entry): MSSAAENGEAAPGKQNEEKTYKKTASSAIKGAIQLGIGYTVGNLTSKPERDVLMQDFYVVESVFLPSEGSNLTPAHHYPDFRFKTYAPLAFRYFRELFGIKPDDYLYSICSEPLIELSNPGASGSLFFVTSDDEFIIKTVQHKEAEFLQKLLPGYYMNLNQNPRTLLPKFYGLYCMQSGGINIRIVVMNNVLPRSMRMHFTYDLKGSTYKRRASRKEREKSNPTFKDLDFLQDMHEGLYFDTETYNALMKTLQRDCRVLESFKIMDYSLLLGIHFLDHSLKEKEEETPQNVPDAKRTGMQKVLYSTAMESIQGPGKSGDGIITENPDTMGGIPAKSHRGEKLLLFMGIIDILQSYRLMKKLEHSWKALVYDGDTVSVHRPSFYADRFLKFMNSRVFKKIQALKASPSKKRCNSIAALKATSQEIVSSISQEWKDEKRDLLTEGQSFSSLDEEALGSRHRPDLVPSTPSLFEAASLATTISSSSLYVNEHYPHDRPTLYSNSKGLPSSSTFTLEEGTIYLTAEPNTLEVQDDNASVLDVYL
PI4P5Kα, sequence (Q99755 whole entry): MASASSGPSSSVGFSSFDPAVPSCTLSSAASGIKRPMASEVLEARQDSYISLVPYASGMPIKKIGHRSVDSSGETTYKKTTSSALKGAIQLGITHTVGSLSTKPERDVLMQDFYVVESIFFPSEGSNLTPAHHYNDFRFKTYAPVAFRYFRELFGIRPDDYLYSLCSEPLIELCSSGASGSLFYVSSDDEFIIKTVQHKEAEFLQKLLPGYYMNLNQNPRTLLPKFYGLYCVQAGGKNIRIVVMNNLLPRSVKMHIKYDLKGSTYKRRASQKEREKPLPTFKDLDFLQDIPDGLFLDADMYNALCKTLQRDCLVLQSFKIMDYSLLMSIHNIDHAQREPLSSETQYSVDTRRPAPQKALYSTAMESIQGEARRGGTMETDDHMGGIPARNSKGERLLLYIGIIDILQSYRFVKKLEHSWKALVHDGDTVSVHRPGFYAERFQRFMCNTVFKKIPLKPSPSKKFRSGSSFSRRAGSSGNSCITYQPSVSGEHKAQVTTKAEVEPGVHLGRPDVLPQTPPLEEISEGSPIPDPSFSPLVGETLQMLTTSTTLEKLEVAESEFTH
PI4P5Kγ, sequence (O60331 whole entry): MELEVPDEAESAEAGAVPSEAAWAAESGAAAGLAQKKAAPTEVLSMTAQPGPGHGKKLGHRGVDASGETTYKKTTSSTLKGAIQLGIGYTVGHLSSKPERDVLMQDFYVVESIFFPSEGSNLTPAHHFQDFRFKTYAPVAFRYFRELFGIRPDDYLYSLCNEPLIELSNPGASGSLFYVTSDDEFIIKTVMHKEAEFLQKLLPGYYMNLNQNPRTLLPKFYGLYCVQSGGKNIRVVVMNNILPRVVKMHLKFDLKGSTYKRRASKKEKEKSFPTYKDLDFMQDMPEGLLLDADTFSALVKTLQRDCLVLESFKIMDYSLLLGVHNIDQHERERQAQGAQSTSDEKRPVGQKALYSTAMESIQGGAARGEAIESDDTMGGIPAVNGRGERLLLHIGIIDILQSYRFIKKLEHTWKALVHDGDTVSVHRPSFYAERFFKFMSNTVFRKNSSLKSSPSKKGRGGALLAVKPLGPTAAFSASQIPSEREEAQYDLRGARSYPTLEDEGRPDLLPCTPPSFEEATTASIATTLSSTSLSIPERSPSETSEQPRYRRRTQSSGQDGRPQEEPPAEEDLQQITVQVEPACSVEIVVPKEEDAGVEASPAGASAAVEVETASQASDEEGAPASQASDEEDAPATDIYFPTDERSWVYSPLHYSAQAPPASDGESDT

Question: How did the “inhibition of kinase activity (in words)” value (PI5P4Kα [1]; Fig. S1B-C) turn out when CN(C)C/C=C/C(=O)Nc1cccc(C(=O)Nc2ccc(Nc3nccc(-c4cccnc4)n3)cc2)c1 [JNK-IN-7, reference compound] was run?
Answer: inhibit

Question: And the “inhibition of kinase activity (in words)” value (PI5P4Kβ [2]; Fig. S1B-C)?
Answer: inhibit

Question: And the “inhibition of kinase activity (in words)” value (PI5P4Kγ)?
Answer: inhibit

Question: With CN(C)C/C=C/C(=O)Nc1ccc(C(=O)Nc2cccc(Nc3cc(-c4c[nH]c5ccccc45)ncn3)c2)cc1 [THZ-P1-2] as the compound, how does the “inhibition of PI-4,5-P2 formation” value (PI5P4Kα [1]; 0.7 μM) read?
Answer: approximately 75%

Question: What about the “anti-proliferative IC50 (in words)” value (AML/ALL cell lines) of the same compound?
Answer: low micromolar range

Question: And the “GFP signal of RFP-GFP-LC3B sensor (in words)” value (HeLa cells [3])?
Answer: marked increase

Question: And the “RFP signal of RFP-GFP-LC3B sensor (in words)” value (HeLa cells [3])?
Answer: moderate increase

Question: What about the “% DMSO control” value (PIKfyve [4]) of the same compound?
Answer: 6.4 % DMSO control

Question: And the “nuclear TFEB accumulation (in words)” value (HeLa cells [5])?
Answer: increase

Question: What about the “inhibition of PIKfyve in cells (in words)” value (PIKfyve [6]; 1 μM) of the same compound?
Answer: failed to show inhibition

Question: What about the “IC50 (in words)” value (PI4P5Kβ) of the same compound?
Answer: low micromolar

Question: And the “IC50 (in words)” value (PI4P5Kα)?
Answer: low micromolar

Question: And the “inhibition of PI-4,5-P2 formation” value (PI5P4Kβ [2]; 0.7 μM)?
Answer: ~50%

Question: What about the pIC50 (PIKfyve [7]) of the same compound?
Answer: 7.40

Question: And the covalent labeling (PI5P4Kα [8])?
Answer: 100%

Question: And the covalent labeling (PI5P4Kβ [9])?
Answer: 100%

Question: And the “IC50 (in words)” value (PI4P5Kγ)?
Answer: low micromolar

Question: What about the “potency at killing cells versus imatinib, nilotinib and dasatinib (in words)” value (K562 and KU812F) of the same compound?
Answer: markedly less potent

Question: What about the “earliest time of on-target engagement in washout pulldown” value (PI5P4K; 1 μM compound treatment, washout at 2 and 4 hours) of the same compound?
Answer: 2 h

Question: And the “competition of pulldown by 1 μM dtb-THZ-P1-2 (in words)” value (PI5P4K; pre-treatment of HEK293T cells)?
Answer: compete and block pulldown

Question: What about the “IC50 (in words)” value [10] of the same compound?
Answer: micromolar range

Question: With Cc1cccc(/C=N/Nc2cc(N3CCOCC3)nc(OCCc3ccccn3)n2)c1 [apilimod, reference compound] as the compound, how does the “concentration causing substantial vacuolar enlargement” value (PIKfyve [6]; positive control) read?
Answer: 10 nM
